# Bioassay records from PubChem BioAssay.
# Shown are actives, neighbours in structure and some others; about 3.3% of the full set was active somewhere.
# m5-HT2A agonist = agonists of mouse serotonin 5-HT2A receptor (HTR2A) | 360,000 tested, 0.66% active | P35363 | CHO-K1 mHTR2A beta-arrestin complementation, luminescence; percent of 30 µM serotonin response | AID 624169 | activation, % at 7.6 µM;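 active = activation above a run cutoff, the mean activation of all tested compounds plus 3 SD, cut at about 14% in these data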;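 note: 0% = plate median of compound wells and 100% = 30 µM serotonin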
# Target sequence (P35363 whole entry, looked up): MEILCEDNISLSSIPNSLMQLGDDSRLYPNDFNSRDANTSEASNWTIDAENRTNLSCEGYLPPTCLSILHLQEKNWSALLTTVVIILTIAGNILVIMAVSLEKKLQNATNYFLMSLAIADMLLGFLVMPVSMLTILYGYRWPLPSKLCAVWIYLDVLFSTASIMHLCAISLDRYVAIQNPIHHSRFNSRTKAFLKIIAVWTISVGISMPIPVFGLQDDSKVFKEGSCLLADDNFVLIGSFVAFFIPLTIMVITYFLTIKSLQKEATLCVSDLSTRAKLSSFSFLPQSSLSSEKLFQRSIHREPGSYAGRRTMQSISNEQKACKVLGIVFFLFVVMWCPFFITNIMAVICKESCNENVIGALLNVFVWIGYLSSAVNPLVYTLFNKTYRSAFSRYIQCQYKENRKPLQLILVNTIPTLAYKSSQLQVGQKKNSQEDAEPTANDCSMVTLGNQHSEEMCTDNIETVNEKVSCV
# M18AAP inhibitor = PfM18AAP enzyme inhibition; recombinant PfM18AAP, H-Glu-NHMec fluorogenic cleavage; inhibition, % at 7.35 µM; 290,000 tested, 1.2% active;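 active = inhibition above the campaign mean inhibition over all tested compounds plus 3 SD, cut at about 28% in these data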;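 note: 0% = plate median of test compound wells and 100% = 2 mM ZnCl2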
# Hep lipid drop = modulators of hepatic lipid droplet formation | AML12 mouse hepatocytes, oleate lipid droplets, BODIPY imaging | inhibition, % at 6.5 µM | 240,000 tested, 0.4% active;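 active = lipid droplet intensity inhibited by at least 50%, with more than 500 cells counted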
#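 Assay system: AML12 hepatocytes (mouse); Probe or stimulus: oleic acid at 100 µM to induce lipid droplet formation; Dosing: compound at 6.5 µM only; Schedule: compound with oleate, overnight; Detection: fluorescence imaging, 20x objective, two fields per well; Measure: % inhibition of lipid droplet signal.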
# NRP1-CendR mod = modulators of CendR peptide binding to human neuropilin-1. O14786. FAM-RPARPAR peptide binding to NRP-1, fluorescence polarization. inhibition, % at 25 µM. 360,000 tested, 0.85% active. AID 602438;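 active = inhibition or corrected inhibition above about 18%, plus a signal ratio from 0.5 to 1.5, limit read from the data, passing the limit was not always enough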
# HGIII-sPLA2 inh = Inhibits HGIII-sPLA2 liposome hydrolysis, primary screen; Q9NZ20; QFRET BODIPY PC-A2 liposome hydrolysis, fluorescence; inhibition, % at 12.2 µM; 370,000 tested, 0.56% active; AID 743126;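 active = inhibition above mean plus 3 SD of compounds lying within the high and low control bounds, cut at about 19% in these data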;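 note: 0% = median of test compound wells and 100% = no enzyme DMSO wells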
# Arrestin-AP2 inh = human beta-arrestin and AP2 interaction inhibition | FITC-arrestin peptide / GST-AP2 beads, flow cytometry; AP2 beta2 appendage carries R879A mutation | inhibition, % at 10 µM | 340,000 tested, 0.31% active;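 active = inhibition above a set limit, near 3 SD of compounds lacking own fluorescence, cut at about 54% in these data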;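 note: plate controls were DMSO wells for no effect and 5 µM unlabelled arrestin peptide for full effect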
#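 test system = AP2 appendage R879A on GSH beads | buffer or medium = PBS plus Tween 20 (0.05%) and BSA (0.1%) | incubation = 12 min plus 1 h, RT | detection = bead flow cytometry, FITC channel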
# An asterisk follows results filed as active; . = no result shown; ! = not confirmed by another sample.
SMILES,m5-HT2A agonist,M18AAP inhibitor,Hep lipid drop,NRP1-CendR mod,HGIII-sPLA2 inh,Arrestin-AP2 inh
O=C(Nc1ccncc1)Nc1cc(Cl)ccc1Cl,-6,0,14,0,-6,27
O=[N+]([O-])c1ccc(Cl)c2c1C1C=CCC1C(c1ccccn1)N2 (stereo not drawn),3,9,-20,28*,-7,12
O=C(CNc1nnnn1-c1ccccc1)N1CCCC1,.,.,.,.,2,.
CCOC(=O)C1CCCCN1C(=O)c1cc2ccc(OC)cc2c2cc(OC)c(OC)cc12 (stereo not drawn),6,.,.,-3,-4,9
COc1cccc(Nc2ccc(C(=O)O)cc2N)c1,-4,5,-5,10,-6,3
COc1ccc(CNC(=O)c2ccccc2[N+](=O)[O-])cc1,0,2,.,26*,.,-2
COc1cc(C(=O)OC(C)c2ccc(F)cc2)ccc1OCC(=O)N1CCOCC1 (stereo not drawn),-5,.,.,1,-7,10
Cc1nc2nc(CSc3nnc(C)s3)cc(=O)n2[nH]1,1,2,8,24*!,-5,-3
CCCCOCCCNC(=O)C[C@@H]1C[C@@]2(C(=O)OCC)CCCC=C2N(Cc2ccc3c(c2)OCO3)C1=O,7,.,.,0,-3,.
CCCCn1nnnc1C(c1cc2ccccc2o1)N1CCN(c2c(C)cccc2C)CC1 (stereo not drawn),9,.,.,26*,0,.
Cc1ccn2c(-c3csc(NCc4ccccc4)n3)c(C)nc2c1,2,19,-59,25*,4,-3
CNc1nc(-c2ccccc2)c2sccc2n1,-11,.,.,3,9,.
COC(=O)n1c(=O)oc2ccccc21,-2,-4,.,26*,-6,4
COC(=O)C1=C(C)N(C)C(=NCc2ccc(OC)cc2)NC1c1cccc(C(F)(F)F)c1 (stereo not drawn),.,.,.,.,-8,.
COC(=O)c1cc2c(c3c4cc(C)ccc4n(S(=O)(=O)c4cccc(C)c4)c13)C(=O)N(Cc1ccc(N(C)C)cc1)C2,.,.,.,.,5,.
CN[C@H]1C[C@H]2c3[nH]c4c(-c5ccc6c(c5)OCO6)cccc4c3CCN2C(=O)[C@H]1[C@H](C)O,.,.,.,.,-17,.
COc1cccc(-c2ccc3c(c2)[C@@H]2C[C@H]4[C@@H](CN2CC3)[C@H](C)ON4C)c1,.,.,.,.,5,.
Cc1ccc2oc(=O)c(/C=C(\O)c3sc(C)nc3C)nc2c1,-3,29*,-6,-9,-4,0
C[C@@H]1CN([C@H](C)CO)C(=O)CCCn2nncc2CO[C@@H]1CN(C)C(=O)c1ccncc1,0,.,.,6,11,.
COc1cc2c(cc1OC)C1Cc3ccc(OC)c(OC)c3C[N+]1([O-])CC2 (stereo not drawn),-9,.,-2,16,9,-4
Cc1noc(C)c1NC(=O)Nc1ccc2c(c1)C(=O)N([C@H](C)CO)C[C@H](C)[C@@H](CN(C)C(=O)NC(C)C)O2,7,.,.,27*,5,-1
Cc1cc(-c2nnc(SCC(=O)Nc3nc(-c4ccccc4)cs3)o2)no1,-2,30*,0,-13,-2,6
O=S1(=O)c2c(cccc2N2CC[C@H](O)C2)O[C@H]2CCN1C2,.,.,.,.,8,.
CCN(CC)C(=O)c1[nH]cnc1C(=O)Nc1cccc(C)c1,2,.,.,27*,5,6
Cc1ccc(C)c(-n2c(SCC(=O)NC(C(=O)O)C(C)C)nnc2-c2cccc(Cl)c2)c1 (stereo not drawn),-2,5,28,26*,-15,4
SMILES,m5-HT2A agonist,M18AAP inhibitor,Hep lipid drop,NRP1-CendR mod,HGIII-sPLA2 inh,Arrestin-AP2 inh
O=C1C2Sc3[nH]c(=O)sc3C(c3ccccc3)C2C(=O)N1c1ccccc1 (stereo not drawn),6,29*,.,-2,-18,5
CS(=O)(=O)c1ccc(Nc2nc(C(N)Cc3ccc(Cl)cc3)cs2)cc1 (stereo not drawn),-5,.,.,33*,14,.
O=C(Nc1ccccc1)Nc1cc(Cl)cc(Cl)c1,11,-5,11,3,-30,7
CN(c1ccc(NC(=O)Cc2cn(C)c3ccccc23)cc1)c1ccccn1,.,.,.,.,-52,.
COc1ccc(Br)cc1CNC(=O)CCc1nc(-c2ccc(C)cc2)no1,-1,6,-3,23*,-1,-3
COc1cc2c(cc1OC)[C@@H](NC(=O)Cc1ccc(F)cc1)[C@H](OCc1ccccc1)C2,-2,.,.,-10,0,8
CCCCCCCCN1[C@@H](CC(=O)O)c2ccc(C(F)(F)F)cc2S1(=O)=O,-5,.,.,28*,-18,0
CC(C)NC(=O)N(C)C[C@H]1Oc2ccc(NC(=O)Nc3ccccc3)cc2C(=O)N([C@@H](C)CO)C[C@@H]1C,6,.,.,9,-1,2
CC(=O)Nc1cccc(-c2cc(C(C)=O)c3n(c2=O)CCC3)c1,.,.,.,.,14,.
CCc1ccc([C@@H]2CC(=O)[C@@H]3CN(S(=O)(=O)c4ccccc4C)[C@H](c4ccc(Cl)cc4)C[C@@H]3N2S(=O)(=O)c2ccc(C)cc2)cc1,10,.,.,-1,-2,.
COc1cccc(-c2nnc(Nc3nc4c(F)cccc4s3)o2)c1,-1,5,-22,33*,-9,4
CCn1nnnc1SCC(=O)N1c2ccccc2Sc2ccccc21,-2,5,-25,3,-1,-7
NC(=O)N1c2ccccc2C=Cc2ccccc21,-3,-2,1,1,0,-4
COc1ccc(S(=O)(=O)N2CCOC2CNC(=O)C(=O)NCc2ccc3c(c2)OCO3)cc1 (stereo not drawn),-5,6,0,23*,-1,-17
Cn1c(SCc2n[nH]c(=S)n2-c2ccccc2)nnc1-c1ccccc1,1,30*,3,2,5,10
CN(C)Cc1c(C(C)(C)O)[nH]c2ccccc12,.,.,.,.,6,.
CCC(C)(C)c1ccc(Oc2ccc(N)cc2)cc1,6,3,2,44*,6,5
COc1ccc(N2C(=O)CCC(C(=O)NCc3ccccn3)C2c2ccc(OC)c(OC)c2)cc1 (stereo not drawn),0,4,-6,22*,0,-13
CC1=C/C(=C(/c2cc(C)c(O)c(Br)c2)c2ccccc2S(=O)(=O)O)C=C(Br)C1=O,-3,4,-13,40*,-13,31
C/C(=N\NC(=S)Nc1cc(S(=O)(=O)N2CCOCC2)ccc1Cl)c1ccc(N2CCOCC2)cc1,3,10,-5,-24,6,-30
COCCNC(=O)c1cc(-c2ccccc2)nn1CC1CC(c2cccc([N+](=O)[O-])c2)=NO1 (stereo not drawn),-4,.,.,31*,-7,8
Cc1cccc(C)c1OCc1nnc(SCC(=O)Nc2nccs2)o1,-6,28*,.,-6,-15,10
CC(C)(C)OC(=O)C[C@H]1C/C=C\C[C@@H](CC(=O)N[C@H](CO)Cc2ccccc2)C(=O)NC[C@H](c2ccccc2)OC1=O,4,.,.,3,-4,-10
CCc1cc2c(nc1CC)CCCN2Cc1ccccc1C(F)(F)F,.,.,.,.,10,.
CCNc1nc(SCC(N)=O)nc2sc3c(c12)CCN(C)C3,-5,29*,8,-11,6,-15
